From ChEMBL document CHEMBL1141529, “Design and synthesis of 3-arylpyrrolidine-2-carboxamide derivatives as melanocortin-4 receptor ligands” (Bioorg Med Chem Lett, 2008)
pEC50, pIC50, pKi: −log10 of the molar value.

Assays:
Melanocortin receptor 4 [1] = molecular target: T1, Melanocortin receptor 4 (Homo sapiens, UniProt P32245); test: Displacement of [125]NDPMSH from human MC4 receptor expressed in HEK293 cells; assay type: cell-based
Rattus norvegicus = test: AUC in rat at 10 mg/kg, po; assay type: ADME, organism-based, Plasma; parameters: dose 10 mg/kg, route oral; conditions: in vivo
Outline: (§1)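 Rats dosed orally at 10 mg/kg. Cmax and AUC are plasma values. Absolute bioavailability is referenced to a separate intravenous 5 mg/kg dose.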

[2] = Half life in rat at 5 mg/kg, iv; assay type: ADME, organism-based; parameters: dose 5 mg/kg, route intravenous; conditions: in vivo
Outline: (§2)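 Single intravenous injection at 5 mg/kg in rats. Clearance, volume of distribution and half-life are derived from plasma concentrations.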

[3] = Cmax in rat at 10 mg/kg, po; assay type: ADME, organism-based; parameters: dose 10 mg/kg, route oral; conditions: in vivo; outline: as §1
[4] = Plasma clearance in rat at 5 mg/kg, iv; assay type: ADME, organism-based; parameters: dose 5 mg/kg, route intravenous; outline: as §2
[5] = Volume of distribution in rat at 5 mg/kg, iv; assay type: ADME, organism-based; parameters: dose 5 mg/kg, route intravenous; conditions: in vivo; outline: as §2
[6] = Absolute bioavailability in rat at 10 mg/kg, po; assay type: ADME, organism-based; conditions: in vivo; outline: as §1
Melanocortin receptor 4 [7] = molecular target: T1, Melanocortin receptor 4; test: Antagonist activity at MC4 receptor assessed as inhibition of alpha-MSH-stimulated cAMP production; assay type: functional
Melanocortin receptor 4 [8] = molecular target: T1, Melanocortin receptor 4; test: Agonist activity at MC4 receptor by cAMP assay; assay type: functional

T1 sequence (P32245 whole entry): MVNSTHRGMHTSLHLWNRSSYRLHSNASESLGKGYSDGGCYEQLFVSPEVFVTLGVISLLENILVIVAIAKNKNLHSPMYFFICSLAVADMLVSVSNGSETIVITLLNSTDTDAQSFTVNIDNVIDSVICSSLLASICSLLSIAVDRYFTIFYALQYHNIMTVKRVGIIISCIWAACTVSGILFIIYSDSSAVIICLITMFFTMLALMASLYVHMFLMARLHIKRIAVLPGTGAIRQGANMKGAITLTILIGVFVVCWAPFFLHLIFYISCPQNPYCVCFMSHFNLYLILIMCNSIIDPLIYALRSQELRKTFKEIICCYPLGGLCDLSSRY

Structure (SMILES)	pKi (Melanocortin receptor 4 [1])	other results
Cc1ccc(N2CCN(C(=O)[C@H]3[C@@H](c4ccc(Cl)cc4)CCN3C(=O)N(C)C)CC2)c([C@@H](N)C(C)C)c1 (stereo in doubt; form 2)	8.19	AUC (Rattus norvegicus): 533 ng·h/mL; half-life [2]: 4.3 h; Cmax [3]: 35 ng/mL; clearance [4]: 20 mL/min/kg; Vd [5]: 17.2 L/kg; bioavailability [6]: 7.2%; pIC50 (Melanocortin receptor 4 [7]): 7.03
COC(=O)N1CC[C@H](c2ccc(Cl)cc2)[C@H]1C(=O)N1CCN(c2ccc(C)cc2[C@@H](N)C(C)C)CC1	7.23	–
Cc1ccc(N2CCN(C(=O)[C@H]3[C@@H](c4ccc(Cl)cc4)CCN3C(=O)OC(C)C)CC2)c([C@@H](N)C(C)C)c1	7.92	–
CCCC(=O)N1CC[C@H](c2ccc(Cl)cc2)[C@H]1C(=O)N1CCN(c2ccc(C)cc2[C@@H](N)C(C)C)CC1	7.28	–
Cc1ccc(N2CCN(C(=O)[C@H]3[C@@H](c4ccc(Cl)cc4)CCN3C(=O)C(C)(C)C)CC2)c([C@@H](N)C(C)C)c1	8.14	–
CC(=O)N1CC[C@H](c2ccccc2)[C@@H]1C(=O)N1CCN(c2ccc(C)cc2[C@@H](N)C(C)C)CC1	5.74	–
Cc1ccc(N2CCN(C(=O)[C@@H]3[C@@H](c4ccc(Cl)cc4)CCN3C(=O)[C@H]3Cc4ccccc4CN3)CC2)c([C@@H](N)C(C)C)c1	7.04	pEC50 (Melanocortin receptor 4 [8]): 4.82; Emax (Melanocortin receptor 4 [8]): 21%
CC(C)[C@H](N)c1cccc(F)c1N1CCN(C(=O)C2NCCC2c2ccc(Cl)cc2Cl)CC1 (some centres undefined)	6.25	–
CC(=O)N1CC[C@H](c2ccc(C(F)(F)F)cc2)[C@@H]1C(=O)N1CCN(c2ccc(C)cc2[C@@H](N)C(C)C)CC1	7.27	–
COC(=O)N1CC[C@@H](c2ccc(Cl)cc2)[C@H]1C(=O)N1CCN(c2ccc(C)cc2[C@@H](N)C(C)C)CC1	7.28	–
Cc1ccc(N2CCN(C(=O)[C@@H]3[C@@H](c4ccc(Cl)cc4)CCN3C(=O)OC(C)C)CC2)c([C@@H](N)C(C)C)c1	7.17	–
CC(C)C[C@H](N)c1cc(Cl)ccc1N1CCN(C(=O)C2NCCC2c2ccc(Cl)cc2Cl)CC1 (some centres undefined)	6.72	–
Cc1ccc(N2CCN(C(=O)[C@@H]3[C@@H](c4ccc(Cl)cc4)CCN3C(=O)C3CCC3)CC2)c([C@@H](N)C(C)C)c1	7.26	–
CC(C)[C@H](N)c1cccc(F)c1N1CCN(C(=O)[C@@H]2NCC[C@@H]2c2ccc(Cl)cc2)CC1	–	pIC50 (Melanocortin receptor 4 [7]): 6.02
CCOC(=O)N1CC[C@@H](c2ccc(Cl)cc2)[C@H]1C(=O)N1CCN(c2ccc(C)cc2[C@@H](N)C(C)C)CC1	6.89	–
CC(=O)N1CC[C@H](c2ccc(Cl)cc2)[C@@H]1C(=O)N1CCN(c2ccc(C)cc2[C@@H](N)C(C)C)CC1 (stereo in doubt; form 2)	7.96	pIC50 (Melanocortin receptor 4 [7]): 6.28
CCOC(=O)N1CC[C@H](c2ccc(Cl)cc2)[C@@H]1C(=O)N1CCN(c2ccc(Cl)cc2[C@@H](N)C(C)C)CC1	7.74	–
COc1ccc([C@H]2CCN(C(C)=O)[C@H]2C(=O)N2CCN(c3ccc(C)cc3[C@@H](N)C(C)C)CC2)cc1	7.35	–
CC(C)C[C@H](N)c1cc(C(F)(F)F)ccc1N1CCN(C(=O)C2(Cc3ccc(Cl)cc3)COC(=O)N2)CC1 (some centres undefined)	6.26	–
Cc1ccc(N2CCN(C(=O)[C@@H]3NCC[C@@H]3c3ccc(Cl)cc3)CC2)c([C@@H](N)C(C)C)c1	7.28	pIC50 (Melanocortin receptor 4 [7]): 6.51
Cc1ccc(N2CCN(C(=O)[C@H]3[C@@H](c4ccc(Cl)cc4)CCN3S(C)(=O)=O)CC2)c([C@@H](N)C(C)C)c1	7.40	–
CC(C)C[C@H](N)c1cc(C(F)(F)F)ccc1N1CCN(C(=O)C2NC(=O)CC2c2ccc(Cl)cc2)CC1 (some centres undefined)	6.47	–
CC(=O)N1CC[C@H](c2ccc(Cl)cc2)[C@@H]1C(=O)N1CCN(c2ccc(C)cc2[C@@H](N)C(C)C)CC1 (stereo in doubt; form 1)	7.62	–
CC(=O)N1CC[C@H](c2ccc(C)cc2)[C@@H]1C(=O)N1CCN(c2ccc(C)cc2[C@@H](N)C(C)C)CC1	7.01	–

Structure (SMILES)	pKi (Melanocortin receptor 4 [1])	other results
CCOC(=O)N1CC[C@H](c2ccc(Cl)cc2)[C@@H]1C(=O)N1CCN(c2ccc(C)cc2[C@@H](N)C(C)C)CC1 (stereo in doubt; form 2)	7.96	–
CC(C)C[C@H](N)c1cc(Cl)ccc1N1CCN(C(=O)C2NCCC2c2ccc(Cl)cc2)CC1 (some centres undefined)	7.02	–
CCOC(=O)N1CC[C@H](c2ccc(Cl)cc2)[C@H]1C(=O)N1CCN(c2ccc(C)cc2[C@@H](N)C(C)C)CC1	7.38	–
CCOC(=O)N1CC[C@H](c2ccc(Cl)cc2)[C@@H]1C(=O)N1CCN(c2ccc(F)cc2[C@@H](N)C(C)C)CC1	7.13	–
CC(=O)N1CC[C@@H](c2ccc(Cl)cc2)[C@@H]1C(=O)N1CCN(c2ccc(C)cc2[C@@H](N)C(C)C)CC1	6.74	–
CC(C)C[C@H](N)c1cc(C(F)(F)F)ccc1N1CCN(C(=O)C2NCCC2c2ccc(Cl)cc2)CC1 (some centres undefined)	7.01	–
Cc1ccc(N2CCN(C(=O)[C@@H]3[C@@H](c4ccc(Cl)cc4)CCN3C(=O)C(C)(C)C)CC2)c([C@@H](N)C(C)C)c1	7.10	–
CC(=O)N1CC[C@H](c2ccc(Cl)cc2)[C@H]1C(=O)N1CCN(c2ccc(C)cc2[C@@H](N)C(C)C)CC1	7.11	–
CC(=O)N1CC[C@H](c2ccc(F)cc2)[C@@H]1C(=O)N1CCN(c2ccc(C)cc2[C@@H](N)C(C)C)CC1	6.48	–
Cc1ccc(N2CCN(C(=O)C3NCCC3c3ccc(Cl)cc3)CC2)c([C@@H](N)C(C)C)c1 (some centres undefined)	7.25	–
CCC(=O)N1CC[C@H](c2ccc(Cl)cc2)[C@H]1C(=O)N1CCN(c2ccc(C)cc2[C@@H](N)C(C)C)CC1	7.21	–
COC(=O)N1CC[C@H](c2ccc(Cl)cc2)[C@@H]1C(=O)N1CCN(c2ccc(C)cc2[C@@H](N)C(C)C)CC1 (stereo in doubt; form 1)	7.77	pIC50 (Melanocortin receptor 4 [7]): 6.14
CC(C)C[C@H](N)c1cc(C(F)(F)F)ccc1N1CCN(C(=O)[C@@H]2NCC[C@@H]2c2ccc(Cl)cc2)CC1	–	pIC50 (Melanocortin receptor 4 [7]): 5.62
CC(=O)N1CC[C@@H](c2ccc(Cl)cc2)[C@H]1C(=O)N1CCN(c2ccc(C)cc2[C@@H](N)C(C)C)CC1	6.92	–
Cc1ccc(N2CCN(C(=O)[C@H]3[C@@H](c4ccc(Cl)cc4)CCN3C)CC2)c([C@@H](N)C(C)C)c1	6.80	–
COC(=O)N1CC[C@H](c2ccc(Cl)cc2)[C@@H]1C(=O)N1CCN(c2ccc(C)cc2[C@@H](N)C(C)C)CC1 (stereo in doubt; form 2)	7.74	–
Cc1ccc(N2CCN(C(=O)[C@H]3[C@@H](c4ccc(Cl)cc4)CCN3C(C)C)CC2)c([C@@H](N)C(C)C)c1	6.96	–
CC(C)[C@H](N)c1cccc(F)c1N1CCN(C(=O)C2NCCC2c2ccc(Cl)cc2)CC1 (some centres undefined)	6.96	–
Cc1ccc(N2CCN(C(=O)[C@@H]3[C@H](c4ccc(Cl)cc4)CCN3C(=O)N(C)C)CC2)c([C@@H](N)C(C)C)c1	6.72	–
CCOC(=O)N1CC[C@H](c2ccc(Cl)cc2)[C@@H]1C(=O)N1CCN(c2ccc(C)cc2[C@@H](N)C(C)C)CC1 (stereo in doubt; form 1)	7.80	pIC50 (Melanocortin receptor 4 [7]): 6.19
Cc1ccc(N2CCN(C(=O)[C@H]3[C@@H](c4ccc(Cl)cc4)CCN3C(=O)[C@H]3Cc4ccccc4CN3)CC2)c([C@@H](N)C(C)C)c1	8.96	pEC50 (Melanocortin receptor 4 [8]): 5.46; Emax (Melanocortin receptor 4 [8]): 44%
CCOC(=O)N1CC[C@H](c2ccc(Cl)cc2)[C@@H]1C(=O)N1CCN(c2ccccc2[C@@H](N)C(C)C)CC1	7.03	–
CC(C)C[C@H](N)c1cc(Cl)ccc1N1CCN(C(=O)[C@@H]2NCC[C@@H]2c2ccc(Cl)cc2Cl)CC1	–	pIC50 (Melanocortin receptor 4 [7]): 5.82
Cc1ccc(N2CCN(C(=O)[C@H]3[C@@H](c4ccc(Cl)cc4)CCN3C(=O)N(C)C)CC2)c([C@@H](N)C(C)C)c1 (stereo in doubt; form 1)	8.13	pIC50 (Melanocortin receptor 4 [7]): 6.72
